The values below come from article PMC2963086 (Analytical biochemistry, 2010).

Values joined by “and” are separate entries in the source; they are usually repeats but may differ in a detail not shown here. Identical values can stand only once. Like-named read-outs stand apart in the source and are kept apart here.

In data set [1] the target is T1, Malate dehydrogenase (MDH) (Sus scrofa, UniProt P00346).
T1 sequence (P00346 25-338): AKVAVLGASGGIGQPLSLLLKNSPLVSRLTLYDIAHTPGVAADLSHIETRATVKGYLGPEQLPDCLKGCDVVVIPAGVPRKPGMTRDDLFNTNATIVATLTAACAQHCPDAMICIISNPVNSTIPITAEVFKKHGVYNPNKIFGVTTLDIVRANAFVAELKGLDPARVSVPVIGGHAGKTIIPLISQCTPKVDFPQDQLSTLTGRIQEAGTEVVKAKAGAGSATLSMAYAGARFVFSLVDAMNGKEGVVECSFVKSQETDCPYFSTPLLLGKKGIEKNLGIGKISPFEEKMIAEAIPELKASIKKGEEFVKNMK
Kind of data set: Enzymatic reaction assay, competitive inhibition, initial rates. It is filed as biochemical, Porcine heart mitochondria (sus scrofa).

The target of data set [2] is T2, Formate dehydrogenase (FDH) (Candida boidinii, UniProt O13437).
T2 sequence (O13437 1-364): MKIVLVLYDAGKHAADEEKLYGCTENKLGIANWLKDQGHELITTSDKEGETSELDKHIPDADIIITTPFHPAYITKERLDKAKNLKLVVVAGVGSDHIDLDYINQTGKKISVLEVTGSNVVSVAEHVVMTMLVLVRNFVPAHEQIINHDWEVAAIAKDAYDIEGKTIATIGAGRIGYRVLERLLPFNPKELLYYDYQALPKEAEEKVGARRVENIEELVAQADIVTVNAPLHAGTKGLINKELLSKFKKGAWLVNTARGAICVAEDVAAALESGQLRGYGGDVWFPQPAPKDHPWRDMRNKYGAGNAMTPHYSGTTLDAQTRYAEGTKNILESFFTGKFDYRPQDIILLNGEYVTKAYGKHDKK
The settings on record: native NAD^+, cited from earlier work.

Data set [3] concerns the target T1, Malate dehydrogenase (MDH). The settings on record: native NAD^+, 37; cited from earlier work.
The subject of data set [4] is Glucose dehydrogenase (GDH). The following applies: native NAD^+; cited from earlier work.
In data set [5] the test system is formate dehydrogenase (FDH). The following applies: azide anion with FDH; cited from earlier work.
Data set [6] has as its target T2, Formate dehydrogenase (FDH). Kind of data set: ITC binding of azo-NAD^+ to formate dehydrogenase. The following applies: Kd (Binary), FDH binary complex, pH 7.5. The procedure, abridged:
(§1)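 Isothermal titration calorimetry at pH 7.5 with commercial enzymes: Candida boidinii FDH and porcine heart mitochondrial MDH. Titrations of azo-NAD+ with enzyme; for the MDH ternary complex, malate is present. Heats of dilution subtracted from raw heats. Integrated heats fitted to a single-site binding model to give Kd.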

In data set [7] the target is T1, Malate dehydrogenase (MDH). Kind of data set: ITC binding of azo-NAD^+ to malate dehydrogenase. The class given is Porcine heart mitochondria (sus scrofa). The following applies: pH 7.5. The method, boiled down: as §1
The target of data set [8] is Glucose dehydrogenase (GDH). As to the kind of experiment: Fluorescence titration. The class given is binding, Bacillus megaterium. The following applies: read-out: Kd (Binary); GDH binary complex; fluorescence experiments; pH 7.5.
The target in data set [9] is T2, Formate dehydrogenase (FDH). As to the kind of experiment: Enzymatic reaction assay, initial rates. The class given is biochemical.
Data set [10] has as its system Glucose dehydrogenase (GDH). Kind of data set: Enzymatic reaction assay, initial rates. The class given is biochemical, Bacillus megaterium. The method, boiled down:
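Commercial Bacillus megaterium GDH in a 1 mL UV cuvette with 0.1 M phosphate buffer, pH 7.5, and azo-NAD+ as coenzyme. Initial rates taken over 2 min from the absorbance rise at 340 nm (azo-NADH). Km and kcat obtained by fitting rates against azo-NAD+ concentration to the Michaelis–Menten equation, with Vmax = [E]·kcat.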

The nature of data set [11]: Stability in phosphate buffer by UV absorbance ratio 260/303 nm. The settings on record: phosphate buffer pH 7.5, 24 hrs, 25 °C. The class given is physicochemical.
The nature of data set [12]: Solubility of the solid analog. The class given is physicochemical. The settings on record: phosphate buffer and methanol at room temperature.
Substrate in data set [13]: [N-]=[N+]=Nc1ccc[n+]([C@@H]2O[C@H](COP(=O)([O-])OP(=O)(O)OC[C@H]3O[C@@H](n4cnc5c(N)ncnc54)[C@H](O)[C@@H]3O)[C@@H](O)[C@H]2O)c1
Kind of data set: Enzymatic reaction assay, initial rates. The settings on record: other: FDH, azo-NAD^+ as substrate, 0.1 M phosphate buffer pH 7.5. The class given is biochemical, Candida boidinii.

Setting [14] is: azo-NAD^+ as substrate, 0.1 M phosphate buffer pH 7.5.

Usually kcat stands for the maximal rate divided by the concentration of active sites. For orientation: Km means the concentration of substrate that gives half-maximal velocity. Turning to `NC(=O)c1ccc[n+]([C@@H]2O[C@H](COP(=O)([O-])OP(=O)(O)OC[C@H]3O[C@@H](n4cnc5c(N)ncnc54)[C@H](O)[C@@H]3O)[C@@H](O)[C@H]2O)c1` [NAD^+, nicotinamide adenine dinucleotide], the kcat in data set [1] (MDH, native NAD^+, no reference given) is 45 s⁻¹; in data set [4], 390 ^d s^−1. Besides, the “kcat (turnover number)” value in data set [2] (Candida Boidinii FDH) was 3.7 s^−1 and 3.7 ^c s^−1. The Km in data set [2] (FDH) is 90 µM; in [3], 140 µM; in data set [4], 370 µM.
Regarding `[N-]=[N+]=[N-]` [azide anion], the binding constant result in data set [5] is reported as “nanomolar”.
For orientation: Kd means the equilibrium constant for the complex coming apart. What is called Ki is a measure of affinity in units of concentration, obtained from inhibition or displacement. As for `[N-]=[N+]=Nc1ccc[n+]([C@@H]2O[C@H](COP(=O)([O-])OP(=O)(O)OC[C@H]3O[C@@H](n4cnc5c(N)ncnc54)[C@H](O)[C@@H]3O)[C@@H](O)[C@H]2O)c1` [azo-NAD^+], the Kd in data set [6] was determined as 63 µM; in data set [7] (Kd (Binary), MDH binary complex), 152 µM; in data set [7] (Kd (Ternary), MDH ternary complex with substrate malate), 70 µM; in data set [8], 300 µM. Further, the “behaviour as substrate or inhibitor” value in data set [9] was “substrate”; in data set [1] (MDH), “competitive inhibitor”; in data set [10], “substrate”. This molecule also returned an inhibition constant (Ki) in [1] of 83 µM. Besides, in data set [10] (setting [14]), the Km amounted to 72 µM. The catalytic constant (kcat) in data set [10] (setting [14]) stood at 344 s⁻¹. For the same molecule, the “stability (ratio of UV absorbance 260 nm/303 nm unchanged)” value in data set [11] is listed as “stable”. Further, the solubility entry in data set [12] is “soluble”.

B1: Formate dehydrogenase (FDH) ([Candida] boidinii) (protein)
chain: T2 sequence (O13437 1-364)
As to B1, in data set [13], the Km worked out at 378 µM and the kcat turned out to be 7.5 s⁻¹.
